Measured values from ChEMBL document CHEMBL1811868, “Structure-activity relationship of 2-hydroxy-2-aryl-2,3-dihydro-imidazo[1,2-a]pyrimidinium salts and 2N-substituted 4(5)-aryl-2-amino-1H-imidazoles as inhibitors of biofilm formation by Salmonella Typhimurium and Pseudomonas aeruginosa” (Bioorg Med Chem, 2011).
Calls of active or inactive are those of the source.

Legend:
Salmonella typhimurium [1] = assay: Antimicrobial activity against Salmonella Typhimurium ATCC 14028 assessed as inhibition of planktonic cell growth at 40 uM after 24 hrs by […]; format: functional, organism-based; settings: Salmonella enterica subsp. enterica serovar Typhimurium
Summary of the method: (§1)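 Planktonic growth was followed by Bioscreen growth curves, not by crystal violet. Overnight cultures were diluted 1:200 in TSB 1/20 and received compound serially diluted in DMSO or EtOH, in triplicate, with solvent controls. Plates were shaken at 25 °C for at least 24 h, reading A600 every 15 min.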

Pseudomonas aeruginosa [2] = assay: Antimicrobial activity against Pseudomonas aeruginosa PA14 assessed as inhibition of biofilm formation after 24 hrs by spectrophotometry; format: functional, organism-based; settings: PA14, 24 h
Summary of the method: (§2)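 Static peg-lid biofilm prevention assay. Twofold serial dilutions in TSB diluted 1/20, 2–3 repeats per compound. Overnight S. Typhimurium ATCC14028 (LB-grown) or P. aeruginosa PA14 (TSB-grown) cultures were diluted 1:100, giving ~10^6 cells/well, then incubated 24 h at 25 °C without shaking. Pegs were PBS-washed, stained 30 min with 0.1% crystal violet, extracted with 30% acetic acid and read at OD570. IC50 was fitted from the concentration gradient.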

Pseudomonas aeruginosa [3] = assay: Antimicrobial activity against Pseudomonas aeruginosa PA14 assessed as inhibition of planktonic cell growth at IC50 after 24 hrs by […]; format: functional, organism-based; summary of the method: as §1
Pseudomonas aeruginosa [4] = assay: Antimicrobial activity against Pseudomonas aeruginosa PA14 assessed as inhibition of planktonic cell growth at 40 uM after 24 hrs by […]; format: functional, organism-based; summary of the method: as §1
Salmonella typhimurium [5] = assay: Antimicrobial activity against Salmonella Typhimurium ATCC 14028 assessed as inhibition of planktonic cell growth at IC50 after 24 hrs by […]; format: functional, organism-based; settings: Salmonella enterica subsp. enterica serovar Typhimurium; summary of the method: as §1
Salmonella typhimurium [6] = assay: Antimicrobial activity against Salmonella Typhimurium ATCC 14028 assessed as inhibition of biofilm formation after 24 hrs by spectrophotometry; format: functional, organism-based, Salmonella enterica subsp. enterica serovar Typhimurium; settings: Salmonella enterica, ATCC 14028, 24 h; summary of the method: as §2
Salmonella typhimurium [7] = assay: Antimicrobial activity against Salmonella Typhimurium ATCC 14028 assessed as inhibition of planktonic cell growth at 80 uM after 24 hrs by […]; format: functional, organism-based; settings: Salmonella enterica subsp. enterica serovar Typhimurium; summary of the method: as §1
Pseudomonas aeruginosa [8] = assay: Antimicrobial activity against Pseudomonas aeruginosa PA14 assessed as inhibition of planktonic cell growth at 80 uM after 24 hrs by […]; format: functional, organism-based; summary of the method: as §1
Salmonella typhimurium [9] = assay: Antimicrobial activity against Salmonella Typhimurium ATCC 14028 assessed as inhibition of planktonic cell growth at 20 uM after 24 hrs by […]; format: functional, organism-based; settings: Salmonella enterica subsp. enterica serovar Typhimurium; summary of the method: as §1

Clc1ccc(-c2cnc(NCc3ccccc3)[nH]2)cc1
growth inhibition (GI) (Salmonella typhimurium [1]): inactive | IC50 (Pseudomonas aeruginosa [2]): 26.3 µM | growth inhibition (GI) (Pseudomonas aeruginosa [3]): inactive | growth inhibition (GI) (Pseudomonas aeruginosa [4]): inactive | growth inhibition (GI) (Salmonella typhimurium [5]): inactive | IC50 (Salmonella typhimurium [6]): 30.7 µM

CCCCNc1ncc(-c2ccc(F)cc2)[nH]1
IC50 (Pseudomonas aeruginosa [2]): 10.8 µM | growth inhibition (GI) (Salmonella typhimurium [7]): inactive | growth inhibition (GI) (Pseudomonas aeruginosa [3]): inactive | growth inhibition (GI) (Pseudomonas aeruginosa [4]): inactive | growth inhibition (GI) (Salmonella typhimurium [5]): inactive | IC50 (Salmonella typhimurium [6]): 15.5 µM

O[C@@]1(c2ccccc2)C[n+]2cccnc2N1C1CCCCCCC1
IC50 (Pseudomonas aeruginosa [2]): 48.6 µM | growth inhibition (GI) (Salmonella typhimurium [7]): Active | growth inhibition (GI) (Pseudomonas aeruginosa [3]): Active | growth inhibition (GI) (Salmonella typhimurium [5]): Active | growth inhibition (GI) (Pseudomonas aeruginosa [8]): Active | IC50 (Salmonella typhimurium [6]): 58.4 µM

O[C@@]1(c2ccc(I)cc2)C[n+]2cccnc2N1Cc1ccccc1
growth inhibition (GI) (Salmonella typhimurium [1]): inactive | growth inhibition (GI) (Salmonella typhimurium [5]): inactive | IC50 (Salmonella typhimurium [6]): 36.7 µM

c1ccc(-c2cnc(NC3CCCC3)[nH]2)cc1
IC50 (Pseudomonas aeruginosa [2]): 33.8 µM | growth inhibition (GI) (Salmonella typhimurium [7]): inactive | growth inhibition (GI) (Pseudomonas aeruginosa [3]): inactive | growth inhibition (GI) (Pseudomonas aeruginosa [4]): inactive | growth inhibition (GI) (Salmonella typhimurium [5]): inactive | IC50 (Salmonella typhimurium [6]): 52.9 µM

CC(C)CN1c2nccc[n+]2C[C@@]1(O)c1ccc(Cl)c(Cl)c1
growth inhibition (GI) (Salmonella typhimurium [1]): Active | growth inhibition (GI) (Salmonella typhimurium [5]): inactive | IC50 (Salmonella typhimurium [6]): 8 µM

CCCCNc1ncc(-c2ccccc2)[nH]1
growth inhibition (GI) (Salmonella typhimurium [1]): inactive | IC50 (Pseudomonas aeruginosa [2]): 31.8 µM | growth inhibition (GI) (Salmonella typhimurium [5]): inactive | IC50 (Salmonella typhimurium [6]): 25.3 µM

CCCCNc1ncc(-c2ccc(OC)cc2)[nH]1
IC50 (Pseudomonas aeruginosa [2]): 46.3 µM | growth inhibition (GI) (Salmonella typhimurium [7]): inactive | growth inhibition (GI) (Pseudomonas aeruginosa [3]): inactive | growth inhibition (GI) (Salmonella typhimurium [5]): inactive | growth inhibition (GI) (Pseudomonas aeruginosa [8]): inactive | IC50 (Salmonella typhimurium [6]): 52.6 µM

O[C@@]1(c2ccccc2)C[n+]2cccnc2N1C1CCCCC1
IC50 (Pseudomonas aeruginosa [2]): 22.4 µM | growth inhibition (GI) (Pseudomonas aeruginosa [3]): inactive | growth inhibition (GI) (Salmonella typhimurium [5]): Active | growth inhibition (GI) (Pseudomonas aeruginosa [8]): Active | IC50 (Salmonella typhimurium [6]): 139 µM

O=[N+]([O-])c1ccc(-c2cnc(NC3CCCC3)[nH]2)cc1
IC50 (Pseudomonas aeruginosa [2]): 20.2 µM | growth inhibition (GI) (Salmonella typhimurium [9]): inactive | growth inhibition (GI) (Pseudomonas aeruginosa [3]): inactive | growth inhibition (GI) (Salmonella typhimurium [5]): inactive | IC50 (Salmonella typhimurium [6]): 11.8 µM

O[C@@]1(c2ccc(Cl)cc2)C[n+]2cccnc2N1C1CCCC1
IC50 (Pseudomonas aeruginosa [2]): 41.9 µM | growth inhibition (GI) (Salmonella typhimurium [7]): Active | growth inhibition (GI) (Pseudomonas aeruginosa [3]): Active | growth inhibition (GI) (Salmonella typhimurium [5]): Active | growth inhibition (GI) (Pseudomonas aeruginosa [8]): Active | IC50 (Salmonella typhimurium [6]): 41.8 µM

O[C@@]1(c2ccc(F)cc2)C[n+]2cccnc2N1Cc1ccc2c(c1)OCO2
growth inhibition (GI) (Salmonella typhimurium [1]): inactive | growth inhibition (GI) (Salmonella typhimurium [5]): inactive | IC50 (Salmonella typhimurium [6]): 17.2 µM

COc1ccc(-c2cnc(NC3CCCCC3)[nH]2)cc1
IC50 (Pseudomonas aeruginosa [2]): 54.8 µM | growth inhibition (GI) (Pseudomonas aeruginosa [3]): inactive | growth inhibition (GI) (Pseudomonas aeruginosa [8]): inactive | IC50 (Salmonella typhimurium [6]): 378 µM

CCCCCCCCNc1ncc(-c2ccc([N+](=O)[O-])cc2)[nH]1
IC50 (Pseudomonas aeruginosa [2]): 25 µM | growth inhibition (GI) (Salmonella typhimurium [7]): inactive | growth inhibition (GI) (Salmonella typhimurium [5]): inactive | IC50 (Salmonella typhimurium [6]): 10.9 µM

CNc1ncc(-c2ccc(F)cc2)[nH]1
IC50 (Pseudomonas aeruginosa [2]): 25.2 µM | growth inhibition (GI) (Pseudomonas aeruginosa [3]): inactive | growth inhibition (GI) (Pseudomonas aeruginosa [4]): inactive | IC50 (Salmonella typhimurium [6]): 102 µM

CNc1ncc(-c2ccc([N+](=O)[O-])cc2)[nH]1
IC50 (Pseudomonas aeruginosa [2]): 56.1 µM | growth inhibition (GI) (Pseudomonas aeruginosa [3]): inactive | growth inhibition (GI) (Pseudomonas aeruginosa [8]): inactive | IC50 (Salmonella typhimurium [6]): 170 µM

O[C@@]1(c2ccc(Cl)cc2)C[n+]2cccnc2N1C1CCCCC1
IC50 (Pseudomonas aeruginosa [2]): 16.4 µM | growth inhibition (GI) (Salmonella typhimurium [7]): Active | growth inhibition (GI) (Pseudomonas aeruginosa [3]): inactive | growth inhibition (GI) (Salmonella typhimurium [5]): Active | growth inhibition (GI) (Pseudomonas aeruginosa [8]): Active | IC50 (Salmonella typhimurium [6]): 33 µM

CCCCCN1c2nccc[n+]2C[C@@]1(O)c1ccc(Cl)cc1
growth inhibition (GI) (Salmonella typhimurium [1]): inactive | IC50 (Pseudomonas aeruginosa [2]): 164 µM | growth inhibition (GI) (Pseudomonas aeruginosa [3]): Active | growth inhibition (GI) (Salmonella typhimurium [5]): inactive | IC50 (Salmonella typhimurium [6]): 32.6 µM

Clc1ccc(-c2cnc(NC3CCCC3)[nH]2)cc1
growth inhibition (GI) (Salmonella typhimurium [1]): inactive | IC50 (Pseudomonas aeruginosa [2]): 13.5 µM | growth inhibition (GI) (Pseudomonas aeruginosa [3]): inactive | growth inhibition (GI) (Pseudomonas aeruginosa [4]): inactive | growth inhibition (GI) (Salmonella typhimurium [5]): inactive | IC50 (Salmonella typhimurium [6]): 4.4 µM

O=[N+]([O-])c1cccc(-c2cnc(NC3CCCCC3)[nH]2)c1
IC50 (Pseudomonas aeruginosa [2]): 4.4 µM | growth inhibition (GI) (Pseudomonas aeruginosa [3]): inactive | growth inhibition (GI) (Pseudomonas aeruginosa [4]): inactive | IC50 (Salmonella typhimurium [6]): 630 µM

CCCNc1ncc(-c2ccc(Cl)c(Cl)c2)[nH]1
IC50 (Pseudomonas aeruginosa [2]): 27.7 µM | growth inhibition (GI) (Salmonella typhimurium [9]): inactive | growth inhibition (GI) (Salmonella typhimurium [5]): inactive | IC50 (Salmonella typhimurium [6]): 10.9 µM

O=[N+]([O-])c1ccc(-c2cnc(NC3CCCCC3)[nH]2)cc1
growth inhibition (GI) (Salmonella typhimurium [1]): inactive | IC50 (Pseudomonas aeruginosa [2]): 25 µM | growth inhibition (GI) (Salmonella typhimurium [5]): inactive | IC50 (Salmonella typhimurium [6]): 36.7 µM

CCCCCCCCN1c2nccc[n+]2C[C@@]1(O)c1ccc([N+](=O)[O-])cc1
IC50 (Pseudomonas aeruginosa [2]): 12.1 µM | growth inhibition (GI) (Pseudomonas aeruginosa [3]): Active | growth inhibition (GI) (Salmonella typhimurium [5]): Active | IC50 (Salmonella typhimurium [6]): 6.6 µM

CCCCCCCCNc1ncc(-c2cccc(Br)c2)[nH]1
IC50 (Pseudomonas aeruginosa [2]): > 800 µM | growth inhibition (GI) (Salmonella typhimurium [7]): inactive | growth inhibition (GI) (Salmonella typhimurium [5]): inactive | IC50 (Salmonella typhimurium [6]): 44.6 µM

CCCCN1c2nccc[n+]2C[C@@]1(O)c1ccc(Cl)cc1
growth inhibition (GI) (Salmonella typhimurium [1]): inactive | IC50 (Pseudomonas aeruginosa [2]): 24.9 µM | growth inhibition (GI) (Pseudomonas aeruginosa [3]): inactive | growth inhibition (GI) (Pseudomonas aeruginosa [4]): inactive | growth inhibition (GI) (Salmonella typhimurium [5]): inactive | IC50 (Salmonella typhimurium [6]): 29.7 µM

CC(C)CN1c2nccc[n+]2C[C@@]1(O)c1ccc(Cl)cc1
growth inhibition (GI) (Salmonella typhimurium [1]): inactive | IC50 (Pseudomonas aeruginosa [2]): 83.4 µM | growth inhibition (GI) (Salmonella typhimurium [5]): inactive | IC50 (Salmonella typhimurium [6]): 31.4 µM

CCCCCN1c2nccc[n+]2C[C@@]1(O)c1ccc(Br)cc1
growth inhibition (GI) (Salmonella typhimurium [1]): inactive | IC50 (Pseudomonas aeruginosa [2]): 4.2 µM | growth inhibition (GI) (Pseudomonas aeruginosa [3]): inactive | growth inhibition (GI) (Pseudomonas aeruginosa [4]): inactive | growth inhibition (GI) (Salmonella typhimurium [5]): inactive | IC50 (Salmonella typhimurium [6]): 1.7 µM

CCCCCCCN1c2nccc[n+]2C[C@@]1(O)c1ccccc1
IC50 (Pseudomonas aeruginosa [2]): 25.5 µM | growth inhibition (GI) (Pseudomonas aeruginosa [3]): Active | growth inhibition (GI) (Salmonella typhimurium [5]): Active | IC50 (Salmonella typhimurium [6]): 23.4 µM

O[C@@]1(c2ccc(Cl)cc2)C[n+]2cccnc2N1C1CCCCCC1
IC50 (Pseudomonas aeruginosa [2]): 76.2 µM | growth inhibition (GI) (Pseudomonas aeruginosa [3]): Active | growth inhibition (GI) (Salmonella typhimurium [5]): Active | growth inhibition (GI) (Pseudomonas aeruginosa [8]): Active | IC50 (Salmonella typhimurium [6]): 27.9 µM

CC(C)CNc1ncc(-c2ccc([N+](=O)[O-])cc2)[nH]1
growth inhibition (GI) (Salmonella typhimurium [1]): inactive | IC50 (Pseudomonas aeruginosa [2]): 22.9 µM | growth inhibition (GI) (Pseudomonas aeruginosa [3]): inactive | growth inhibition (GI) (Salmonella typhimurium [5]): inactive | IC50 (Salmonella typhimurium [6]): 3.8 µM

CC(C)CN1c2nccc[n+]2C[C@@]1(O)c1ccc(Br)cc1
growth inhibition (GI) (Salmonella typhimurium [1]): Active | IC50 (Pseudomonas aeruginosa [2]): 6.3 µM | growth inhibition (GI) (Pseudomonas aeruginosa [3]): inactive | growth inhibition (GI) (Pseudomonas aeruginosa [4]): inactive | growth inhibition (GI) (Salmonella typhimurium [5]): inactive | IC50 (Salmonella typhimurium [6]): 5.2 µM

COc1cccc(CNc2ncc(-c3ccc([N+](=O)[O-])cc3)[nH]2)c1
growth inhibition (GI) (Salmonella typhimurium [1]): inactive | IC50 (Pseudomonas aeruginosa [2]): 3.7 µM | growth inhibition (GI) (Pseudomonas aeruginosa [3]): inactive | growth inhibition (GI) (Pseudomonas aeruginosa [4]): inactive | growth inhibition (GI) (Salmonella typhimurium [5]): inactive | IC50 (Salmonella typhimurium [6]): 19.1 µM
